# Source: ChEMBL document CHEMBL2073862, “Localization of organic anion transporting polypeptides in the rat and human ciliary body epithelium” (Exp Eye Res, 2005)
# B1: Solute carrier organic anion transporter family member 4A1 (Homo sapiens) (protein)
# chain: MPLHQLGDKPLTFPSPNSAMENGLDHTPPSRRASPGTPLSPGSLRSAAHSPLDTSKQPLCQLWAEKHGARGTHEVRYVSAGQSVACGWWAFAPPCLQVLNTPKGILFFLCAAAFLQGMTVNGFINTVITSLERRYDLHSYQSGLIASSYDIAACLCLTFVSYFGGSGHKPRWLGWGVLLMGTGSLVFALPHFTAGRYEVELDAGVRTCPANPGAVCADSTSGLSRYQLVFMLGQFLHGVGATPLYTLGVTYLDENVKSSCSPVYIAIFYTAAILGPAAGYLIGGALLNIYTEMGRRTELTTESPLWVGAWWVGFLGSGAAAFFTAVPILGYPRQLPGSQRYAVMRAAEMHQLKDSSRGEASNPDFGKTIRDLPLSIWLLLKNPTFILLCLAGATEATLITGMSTFSPKFLESQFSLSASEAATLFGYLVVPAGGGGTFLGGFFVNKLRLRGSAVIKFCLFCTVVSLLGILVFSLHCPSVPMAGVTASYGGSLLPEGHLNLTAPCNAACSCQPEHYSPVCGSDGLMYFSLCHAGCPAATETNVDGQKVYRDCSCIPQNLSSGFGHATAGKCTSTCQRKPLLLVFIFVVIFFTFLSSIPALTATLRCVRDPQRSFALGIQWIVVRILGGIPGPIAFGWVIDKACLLWQDQCGQQGSCLVYQNSAMSRYILIMGLLYKVLGVLFFAIACFLYKPLSESSDGLETCLPSQSSAPDSATDSQLQSSV
# B2: Solute carrier organic anion transporter family member 2B1 (Homo sapiens) (protein)
# chain: MGPRIGPAGEVPQVPDKETKATMGTENTPGGKASPDPQDVRPSVFHNIKLFVLCHSLLQLAQLMISGYLKSSISTVEKRFGLSSQTSGLLASFNEVGNTALIVFVSYFGSRVHRPRMIGYGAILVALAGLLMTLPHFISEPYRYDNTSPEDMPQDFKASLCLPTTSAPASAPSNGNCSSYTETQHLSVVGIMFVAQTLLGVGGVPIQPFGISYIDDFAHNSNSPLYLGILFAVTMMGPGLAFGLGSLMLRLYVDINQMPEGGISLTIKDPRWVGAWWLGFLIAAGAVALAAIPYFFFPKEMPKEKRELQFRRKVLAVTDSPARKGKDSPSKQSPGESTKKQDGLVQIAPNLTVIQFIKVFPRVLLQTLRHPIFLLVVLSQVCLSSMAAGMATFLPKFLERQFSITASYANLLIGCLSFPSVIVGIVVGGVLVKRLHLGPVGCGALCLLGMLLCLFFSLPLFFIGCSSHQIAGITHQTSAHPGLELSPSCMEACSCPLDGFNPVCDPSTRVEYITPCHAGCSSWVVQDALDNSQVFYTNCSCVVEGNPVLAGSCDSTCSHLVVPFLLLVSLGSALACLTHTPSFMLILRGVKKEDKTLAVGIQFMFLRILAWMPSPVIHGSAIDTTCVHWALSCGRRAVCRYYNNDLLRNRFIGLQFFFKTGSVICFALVLAVLRQQDKEARTKESRSSPAVEQQLLVSGPGKKPEDSRV
# Columns and labels:
# [1] = target: T1, Solute carrier organic anion transporter family member 1C1 (Homo sapiens, UniProt Q9NYB5); assay: (§1) TP_TRANSPORTER: uptake in Xenopus laevis oocytes; assay type: functional, cell-based; details: oocyte
# T1 sequence (Q9NYB5 whole entry): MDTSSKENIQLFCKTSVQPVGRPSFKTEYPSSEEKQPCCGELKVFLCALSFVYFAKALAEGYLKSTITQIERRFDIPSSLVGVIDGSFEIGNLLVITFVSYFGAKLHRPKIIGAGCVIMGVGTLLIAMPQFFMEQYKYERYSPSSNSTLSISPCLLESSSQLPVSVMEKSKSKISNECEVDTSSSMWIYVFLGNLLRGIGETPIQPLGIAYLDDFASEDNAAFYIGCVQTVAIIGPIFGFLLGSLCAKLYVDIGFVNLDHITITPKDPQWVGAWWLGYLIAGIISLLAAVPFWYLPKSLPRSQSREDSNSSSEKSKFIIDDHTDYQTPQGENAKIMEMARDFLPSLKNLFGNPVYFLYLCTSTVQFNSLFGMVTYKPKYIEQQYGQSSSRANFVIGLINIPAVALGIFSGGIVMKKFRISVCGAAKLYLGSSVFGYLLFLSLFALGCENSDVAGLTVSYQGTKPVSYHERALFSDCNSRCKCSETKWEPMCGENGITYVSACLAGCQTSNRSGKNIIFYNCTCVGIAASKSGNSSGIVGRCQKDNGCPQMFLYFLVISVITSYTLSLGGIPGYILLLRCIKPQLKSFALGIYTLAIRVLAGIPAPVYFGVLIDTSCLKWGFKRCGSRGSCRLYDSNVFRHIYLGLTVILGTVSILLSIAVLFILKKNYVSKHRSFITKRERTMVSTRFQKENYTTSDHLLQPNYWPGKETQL
# Summary of the method: (§2)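 Oocytes were injected with 5 ng of cRNA for human OATP1A2, 1C1, 2B1, 3A1 or 4A1, or with water, then cultured 3 days. Radioactivity was counted by scintillation, water-injected uptake was subtracted, and Km came from nonlinear regression of 12–15 oocytes.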
# [2] = target: T2, Solute carrier organic anion transporter family member 2B1 (Homo sapiens, UniProt O94956); assay: as §1; assay type: functional, cell-based; details: oocyte; summary of the method: as §2
# T2 sequence (O94956 whole entry): B2 chain
# [3] = target: T3, Solute carrier organic anion transporter family member 3A1 (Homo sapiens, UniProt Q9UIG8); assay: as §1; assay type: functional, cell-based; details: oocyte; summary of the method: as §2
# T3 sequence (Q9UIG8 whole entry): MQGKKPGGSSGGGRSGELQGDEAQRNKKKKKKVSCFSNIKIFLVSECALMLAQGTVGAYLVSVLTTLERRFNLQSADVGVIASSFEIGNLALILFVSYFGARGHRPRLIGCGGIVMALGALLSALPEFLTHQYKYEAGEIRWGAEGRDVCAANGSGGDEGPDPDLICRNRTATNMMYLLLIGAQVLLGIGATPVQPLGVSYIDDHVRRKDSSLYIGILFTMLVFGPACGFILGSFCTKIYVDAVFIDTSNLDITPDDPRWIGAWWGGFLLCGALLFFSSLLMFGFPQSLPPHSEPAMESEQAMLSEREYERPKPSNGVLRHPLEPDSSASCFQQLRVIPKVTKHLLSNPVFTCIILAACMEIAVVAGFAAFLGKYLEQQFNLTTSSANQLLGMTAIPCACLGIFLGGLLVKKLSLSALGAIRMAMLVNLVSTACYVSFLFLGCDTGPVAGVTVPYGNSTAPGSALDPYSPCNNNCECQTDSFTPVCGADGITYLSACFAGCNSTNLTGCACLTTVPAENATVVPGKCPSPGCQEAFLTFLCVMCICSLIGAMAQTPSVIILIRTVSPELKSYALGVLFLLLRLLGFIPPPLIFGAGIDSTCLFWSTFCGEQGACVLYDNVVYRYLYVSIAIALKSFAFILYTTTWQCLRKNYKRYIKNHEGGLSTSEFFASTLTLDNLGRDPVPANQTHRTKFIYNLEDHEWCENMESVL
# [4] = target: T4, Solute carrier organic anion transporter family member 4A1 (Homo sapiens, UniProt Q96BD0); assay: as §1; assay type: functional, cell-based; details: oocyte; summary of the method: as §2
# T4 sequence (Q96BD0 whole entry): B1 chain
# [5] = target: T5, Solute carrier organic anion transporter family member 1A2 (Homo sapiens, UniProt P46721); assay: as §1; assay type: functional, cell-based, Oocyte; summary of the method: as §2
# T5 sequence (P46721 whole entry): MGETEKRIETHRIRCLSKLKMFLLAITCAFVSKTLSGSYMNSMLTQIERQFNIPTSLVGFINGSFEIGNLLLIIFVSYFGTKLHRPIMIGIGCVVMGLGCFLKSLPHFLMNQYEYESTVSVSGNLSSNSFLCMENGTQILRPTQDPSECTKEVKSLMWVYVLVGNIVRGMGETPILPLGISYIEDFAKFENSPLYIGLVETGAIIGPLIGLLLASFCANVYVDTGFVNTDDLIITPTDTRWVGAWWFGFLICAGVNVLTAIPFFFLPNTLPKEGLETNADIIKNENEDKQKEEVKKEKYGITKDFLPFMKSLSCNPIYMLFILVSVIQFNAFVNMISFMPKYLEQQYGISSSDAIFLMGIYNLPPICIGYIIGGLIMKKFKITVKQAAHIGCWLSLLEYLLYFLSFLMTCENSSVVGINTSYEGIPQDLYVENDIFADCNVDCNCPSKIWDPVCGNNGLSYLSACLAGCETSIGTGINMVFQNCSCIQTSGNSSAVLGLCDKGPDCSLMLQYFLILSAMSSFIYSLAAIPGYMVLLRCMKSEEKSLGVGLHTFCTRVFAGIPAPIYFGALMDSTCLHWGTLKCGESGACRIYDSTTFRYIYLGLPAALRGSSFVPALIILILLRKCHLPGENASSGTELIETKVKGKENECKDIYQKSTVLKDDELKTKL
# [6] = substrate: CCCCCCCC(=O)CC[C@@H]1[C@@H](C/C=C\CCCC(=O)O)[C@@H](O)C[C@H]1O; assay: as §1; assay type: functional, cell-based, Oocyte; summary of the method: as §2
Molecule,Activity [1],Activity [2],Activity [3],Activity [4],Activity ([5]; oocyte),Km ([5]; Xenopus laevis oocytes) [µM],Km [6] [µM]
CCCCCCCC(=O)CC[C@@H]1[C@@H](C/C=C\CCCC(=O)OC(C)C)[C@@H](O)C[C@H]1O [UNOPROSTONE ISOPROPYL],is not a substrate [(-)],is not a substrate [(-)],is not a substrate [(-)],is not a substrate [(-)],is not a substrate [(-)],,
CCCCCCCC(=O)CC[C@@H]1[C@@H](C/C=C\CCCC(=O)O)[C@@H](O)C[C@H]1O [UNOPROSTONE],is not a substrate [(-)],,is not a substrate [(-)],,,93,
B1,,,,,,,132
B2,,,,,,,91
